Measurements: ChEMBL document CHEMBL5329156, “Discovery and development of novel substituted monohydrazides as potent antifungal agents” (RSC Med Chem, 2023)
Values after ≈ are worked out from the molar mass of the structure shown. Active and inactive are the calls of the source. The rule behind the calls is not given here.

Legend:
Aspergillus fumigatus [1] = assay: Antifungal activity against Aspergillus fumigatus NRRL 6113 assessed as fungal growth inhibition by double dilution method; type: functional
Kodamaea ohmeri = assay: Antifungal activity against Kodamaea ohmeri AR Bank # 396 assessed as fungal growth inhibition by double dilution method; type: functional
Method in brief: (§1)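 Broth microdilution after CLSI M27-A3/M38-A2 with minor changes. Single colony grown overnight in YPD at 35 °C, 200 rpm. Compound final range 0.06-31.3 µg/mL; incubated 48 h at 35 °C.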

[Candida] auris [2] = Antifungal activity against Candida auris AR Bank # 0384 assessed as fungal growth inhibition by double dilution method; type: functional; conditions: Candidozyma auris; method in brief: as §1
Aspergillus fumigatus [3] = assay: Antifungal activity against Aspergillus fumigatus NRRL 163 assessed as fungal growth inhibition by double dilution method; type: functional
[Candida] auris [4] = Antifungal activity against Candida auris AR Bank # 388 assessed as fungal growth inhibition by double dilution method; type: functional; conditions: Candidozyma auris; method in brief: as §1
Aspergillus fumigatus [5] = assay: Antifungal activity against Aspergillus fumigatus NRRL 5109 assessed as fungal growth inhibition by double dilution method; type: functional
[Candida] auris [6] = Antifungal activity against Candida auris AR Bank # 381 assessed as fungal growth inhibition by double dilution method; type: functional; conditions: Candidozyma auris; method in brief: as §1
Candida albicans [7] = assay: Antifungal activity against itraconazole/fluconazole resistant Candida albicans ATCC 90819 assessed as fungal growth inhibition by double dilution method; type: functional
Method in brief: (§2)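 Broth microdilution after CLSI M27-A3/M38-A2 with minor modifications. A single colony was grown overnight in YPD at 35 °C with shaking at 200 rpm. Cells were mixed 1:1 with compound (final 0.06-31.3 µg/mL, from DMSO stocks) and incubated 48 h at 35 °C.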

Clavispora lusitaniae = assay: Antifungal activity against Clavispora lusitaniae AR Bank # 398 assessed as fungal growth inhibition by double dilution method; type: functional; method in brief: as §1
Nakaseomyces glabratus [8] = assay: Antifungal activity against Candida glabrata ATCC 2001 assessed as fungal growth inhibition by double dilution method; type: functional; method in brief: as §1
[Candida] haemuloni [9] = Antifungal activity against Candida haemulonii AR Bank # 395 assessed as fungal growth inhibition by double dilution method; type: functional; conditions: Candidozyma haemuli; method in brief: as §1
Aspergillus flavus = assay: Antifungal activity against Aspergillus flavus ATCC MYA-3631 assessed as fungal growth inhibition by double dilution method; type: functional
Candida albicans [10] = assay: Antifungal activity against itraconazole/fluconazole susceptible Candida albicans ATCC MYA-2310 assessed as fungal growth inhibition by double dilution method; type: functional; method in brief: as §2
Candida albicans [11] = assay: Antibiofilm activity against Candida albicans ATCC 10231 assessed as reduction in biofilm production at 1.96 to 3.9 microg/ml by biofilm formation assay; type: functional, organism-based; conditions: dose 1.96-3.9 µg/ml
[Candida] auris [12] = Antifungal activity against Candida auris AR Bank # 387 assessed as fungal growth inhibition by double dilution method; type: functional; conditions: Candidozyma auris; method in brief: as §1
Candida albicans [13] = assay: Antifungal activity against Candida albicans ATCC 64124 assessed as fungal growth inhibition by double dilution method; type: functional; method in brief: as §2
Aspergillus nidulans = assay: Antifungal activity against Aspergillus nidulans ATCC 38163 assessed as fungal growth inhibition by double dilution method; type: functional
[Candida] auris [14] = Antifungal activity against Candida auris AR Bank # 384 assessed as fungal growth inhibition by double dilution method; type: functional; conditions: Candidozyma auris; method in brief: as §1
[Candida] auris [15] = Antifungal activity against Candida auris AR Bank # 383 assessed as fungal growth inhibition by double dilution method; type: functional; conditions: Candidozyma auris; method in brief: as §1
[Candida] auris [16] = Antifungal activity against Candida auris AR Bank # 386 assessed as fungal growth inhibition by double dilution method; type: functional; conditions: Candidozyma auris; method in brief: as §1
Pichia kudriavzevii [17] = assay: Antifungal activity against Pichia kudriavzevii AR Bank # 397 assessed as fungal growth inhibition by double dilution method; type: functional; method in brief: as §1
Candida duobushaemulonii [18] = assay: Antifungal activity against Candida duobushaemulonii AR Bank # 394 assessed as fungal growth inhibition by double dilution method; type: functional; conditions: Candidozyma duobushaemuli; method in brief: as §1
Candida albicans [19] = assay: Antifungal activity against itraconazole/fluconazole resistant Candida albicans ATCC MYA-1003 assessed as fungal growth inhibition by double dilution method; type: functional; method in brief: as §2
Candida duobushaemulonii [20] = assay: Antifungal activity against Candida duobushaemulonii AR Bank # 392 assessed as fungal growth inhibition by double dilution method; type: functional; conditions: Candidozyma duobushaemuli; method in brief: as §1
[Candida] auris [21] = Antifungal activity against Candida auris AR Bank # 0390 assessed as fungal growth inhibition by double dilution method; type: functional; conditions: Candidozyma auris; method in brief: as §1
Saccharomyces cerevisiae [22] = assay: Antifungal activity against Saccharomyces cerevisiae AR Bank # 400 assessed as fungal growth inhibition by double dilution method; type: functional; method in brief: as §1
Pichia kudriavzevii [23] = assay: Antifungal activity against Pichia kudriavzevii ATCC 6258 assessed as fungal growth inhibition by double dilution method; type: functional; method in brief: as §1
Saccharomyces cerevisiae [24] = assay: Antifungal activity against Saccharomyces cerevisiae AR Bank # 399 assessed as fungal growth inhibition by double dilution method; type: functional; method in brief: as §1
Aspergillus terreus = assay: Antifungal activity against Aspergillus terreus ATCC MYA-3633 assessed as fungal growth inhibition by double dilution method; type: functional
[Candida] auris [25] = Antifungal activity against Candida auris AR Bank # 389 assessed as fungal growth inhibition by double dilution method; type: functional; conditions: Candidozyma auris; method in brief: as §1
Nakaseomyces glabratus [26] = assay: Antifungal activity against Candida glabrata ATCC 22019 assessed as fungal growth inhibition by double dilution method; type: functional; method in brief: as §1
Candida duobushaemulonii [27] = assay: Antifungal activity against Candida duobushaemulonii AR Bank # 391 assessed as fungal growth inhibition by double dilution method; type: functional; conditions: Candidozyma duobushaemuli; method in brief: as §1
Candida albicans [28] = assay: Antifungal activity against itraconazole/fluconazole resistant Candida albicans ATCC MYA-1237 assessed as fungal growth inhibition by double dilution method; type: functional; method in brief: as §2
Candida albicans [29] = assay: Antifungal activity against itraconazole/fluconazole susceptible Candida albicans ATCC MYA-2876 assessed as fungal growth inhibition by double dilution method; type: functional; method in brief: as §2
Candida albicans [30] = assay: Antifungal activity against Candida albicans ATCC 10231 assessed as fungal growth inhibition by double dilution method; type: functional; method in brief: as §1
[Candida] haemuloni [31] = Antifungal activity against Candida haemulonii AR Bank # 393 assessed as fungal growth inhibition by double dilution method; type: functional; conditions: Candidozyma haemuli; method in brief: as §1
[Candida] auris [32] = Antifungal activity against Candida auris AR Bank # 382 assessed as fungal growth inhibition by double dilution method; type: functional; conditions: Candidozyma auris; method in brief: as §1
[Candida] auris [33] = Antifungal activity against Candida auris AR Bank # 385 assessed as fungal growth inhibition by double dilution method; type: functional; conditions: Candidozyma auris; method in brief: as §1
Cryptococcus neoformans = assay: Antifungal activity against Cryptococcus neoformans ATCC MYA-895 assessed as fungal growth inhibition by double dilution method; type: functional; method in brief: as §1
[Candida] auris [34] = Antifungal activity against Candida auris AR Bank # 390 assessed as fungal growth inhibition by double dilution method; type: functional; conditions: Candidozyma auris; method in brief: as §1

For `O=C(NNc1cc(F)ccc1F)c1ccccn1`, the MIC (Aspergillus fumigatus [1]) was > 31.3 µg/mL, the MIC (Kodamaea ohmeri) was 0.12 µg/mL (≈ 0.482 µM) and the MIC ([Candida] auris [2]) was 0.24 µg/mL (≈ 0.963 µM). For the same molecule, the MIC (Aspergillus fumigatus [3]) was > 31.3 µg/mL, the MIC ([Candida] auris [4]) was 0.49 µg/mL (≈ 1.97 µM) and the MIC (Aspergillus fumigatus [5]) was 15.6 µg/mL (≈ 62.6 µM). The MIC ([Candida] auris [6]) was 1.95 µg/mL (≈ 7.82 µM), the MIC (Candida albicans [7]) was 0.98 µg/mL (≈ 3.93 µM) and the MIC (Clavispora lusitaniae) was 0.49 µg/mL (≈ 1.97 µM). For the same molecule, the MIC (Nakaseomyces glabratus [8]) was 3.9 µg/mL (≈ 15.6 µM), the MIC ([Candida] haemuloni [9]) was 0.24 µg/mL (≈ 0.963 µM) and the MIC (Aspergillus flavus) was 3.9 µg/mL (≈ 15.6 µM). For the same molecule, the MIC (Candida albicans [10]) was 1.95 µg/mL (≈ 7.82 µM), the Activity (Candida albicans [11]) was “inactive” and the MIC ([Candida] auris [12]) was 0.49 µg/mL (≈ 1.97 µM). For the same molecule, the MIC (Candida albicans [13]) was 1.95 µg/mL (≈ 7.82 µM), the MIC (Aspergillus nidulans) was 0.49 µg/mL (≈ 1.97 µM) and the MIC ([Candida] auris [14]) was 1.95 µg/mL (≈ 7.82 µM). The MIC ([Candida] auris [15]) was 0.49 µg/mL (≈ 1.97 µM), the MIC ([Candida] auris [16]) was 0.12 µg/mL (≈ 0.482 µM) and the MIC (Pichia kudriavzevii [17]) was 0.24 µg/mL (≈ 0.963 µM). The MIC (Candida duobushaemulonii [18]) was 0.24 µg/mL (≈ 0.963 µM), the MIC (Candida albicans [19]) was 0.98 µg/mL (≈ 3.93 µM) and the MIC (Candida duobushaemulonii [20]) was 0.24 µg/mL (≈ 0.963 µM). It also gave an MIC ([Candida] auris [21]) of 0.98 µg/mL (≈ 3.93 µM), an MIC (Saccharomyces cerevisiae [22]) of 1.95 µg/mL (≈ 7.82 µM) and an MIC (Pichia kudriavzevii [23]) of 0.24 µg/mL (≈ 0.963 µM). For the same molecule, the MIC (Saccharomyces cerevisiae [24]) was 1.95 µg/mL (≈ 7.82 µM), the MIC (Aspergillus terreus) was 0.98 µg/mL (≈ 3.93 µM) and the MIC ([Candida] auris [25]) was 0.49 µg/mL (≈ 1.97 µM). The MIC (Nakaseomyces glabratus [26]) was 3.9 µg/mL (≈ 15.6 µM), the MIC (Candida duobushaemulonii [27]) was 0.49 µg/mL (≈ 1.97 µM) and the MIC (Candida albicans [28]) was 1.95 µg/mL (≈ 7.82 µM). The MIC (Candida albicans [29]) was 3.9 µg/mL (≈ 15.6 µM), the MIC (Candida albicans [30]) was 0.12 µg/mL (≈ 0.482 µM) and the MIC ([Candida] haemuloni [31]) was 0.98 µg/mL (≈ 3.93 µM). The MIC ([Candida] auris [32]) was 0.24 µg/mL (≈ 0.963 µM), the MIC ([Candida] auris [33]) was 0.49 µg/mL (≈ 1.97 µM) and the MIC (Cryptococcus neoformans) was 0.49 µg/mL (≈ 1.97 µM). It also gave an MIC ([Candida] auris [34]) of 0.98 µg/mL (≈ 3.93 µM).
